NF-kB expr up: compounds increasing NF-kB expression in human neuronal cells | hit rate 1.6% among 190,000 | NF-kB reporter expression; hits give high values | AID 1239 | fold change at 12.5 µM; in the data active means fold change above about 3.3
STAT1 blocker: inhibitors of IFN-gamma induced STAT1 signaling; NIH 3T3 STAT1-luciferase reporter, luminescence; inhibition, % at 5.5 µM; hit rate 0.35% among 200,000; AID 920;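 active means inhibition above a set limit, the mean inhibition across all tested compounds plus 3 SD, cut at about 34% in these data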;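 further: 0% = IFN-gamma with DMSO and 100% = IFN-gamma with 300 µM nifuroxazide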
STAT3 act-1: activators of IL-6 induced STAT3 signaling; U3A cells, IL-6 STAT3-luciferase reporter, luminescence; 100% = signal with IL-6 EC80 alone; activation (% of control), % at 5.6 µM; hit rate 0.91% among 190,000;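 active means activation above the screen-wide mean of compound activation plus 3 SD, cut at about 130% in these data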;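 further: 0% = background luminescence of wells with medium and substrate only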
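Material: STAT1-lacking human U3A cells, STAT3 luciferase reporter | Benchmarks: IL-6-only wells as 100% reference | Probe or stimulus: IL-6 (33 ng/mL) | Timing: Compound 1 h, then IL-6 6 h at 37 °C | Detection: Luminescence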
APP 5'UTR act: activates APP 5'UTR luciferase reporter; SH-SY5Y APP 5'UTR luciferase reporter, luminescence; zero percent = DMSO vehicle wells; activation, % at 2 µM; hit rate 1% among 190,000; AID 1276;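 active means activation above a set limit, based on mean plus 3 SD of controls, cut at about 140% in these data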
STAT1 act-1: STAT1 signaling activation; NIH 3T3 STAT1-luciferase reporter, IFN-gamma, luminescence; 100% = IFN-gamma alone, no compound; activation (% of control), % at 5.5 µM; hit rate 2.6% among 200,000;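 active means activation above the screen-wide mean activation plus 3 SD, cut at about 130% in these data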;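 further: raw ratio to IFN-gamma control signal so 100% means no change and 0% no light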
STAT3 blocker: STAT3 signaling inhibition. hit rate 0.89% among 190,000. AID 862. U3A cells, IL-6 STAT3-luciferase reporter, luminescence; host cell line lacks STAT1. inhibition, % at 5.5 µM;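 active means inhibition above the mean inhibition across all screened compounds plus 3 SD, cut at about 44% in these data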;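 further: 0% = DMSO only wells and 100% = 100 µM nifuroxazide control wells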
STAT3 act-2: STAT3 activation, confirmation assay; hit rate 64% among 1,200; U3A STAT3-luciferase reporter, IL-6 potentiation, luminescence; U3A cells lack STAT1; 100 means same as IL-6 alone; shares compounds with STAT3 act-1; potentiation (% of control), % at 5.7 µM; AID 1267;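 active means percent activation of the STAT3 luciferase reporter above a set limit taken from the earlier primary screen, cut at about 130% in these data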;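 further: 0% = background signal of medium plus substrate and 100% = median of IL-6 with DMSO wells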
NFkB act STAT3ct: NF-kappaB activation in STAT3 activator counter-screen; shares compounds with STAT3 act-1; human cells, NF-kappaB reporter activation; activation (% of control), % at 5.7 µM; hit rate 11% among 1,200; AID 1309; in the data active means activation above about 120%;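 further: reporter induced by TNF-alpha stimulation; 100% = median of stimulated DMSO wells and 0% = no signal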
STAT1 act-2: activates STAT1, counter-screen to STAT3 activators. hit rate 13% among 1,200. shares compounds with STAT3 act-1. NIH 3T3 STAT1-luciferase reporter, IFN-gamma, luminescence. activation (% of control), % at 5.7 µM;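 active means activation above the solvent-only control well mean plus 3 SD, set per screening run, cut at about 120% in these data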;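 further: 100% = IFN-gamma with DMSO median signal so 100% means no change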
* marks the source's active call; other numbers are inactive results; x = no result shown. Hits are enriched below; roughly 4.9% of the tested compounds scored in any of these assays.

SMILES | NF-kB expr up | STAT1 blocker | STAT3 act-1 | APP 5'UTR act | STAT1 act-1 | STAT3 blocker | STAT3 act-2 | NFkB act STAT3ct | STAT1 act-2
COc1ccc(NC(=S)Nc2ccc(S(N)(=O)=O)cc2)c(OC)c1 | 1.03 | -3.2 | 136.2* | -13.0 | 101.0 | -38.1 | 127.9 | 97.2 | 94.2
O=C(c1cc(COc2ccc3ncccc3c2)on1)N1CCC(O)CC1 | 1.54 | 12.4 | 83.2 | 3.9 | 87.5 | 23.4 | x | x | x
CC(=O)Nc1ccc(S(=O)(=O)N(Cc2ccccc2)C(C)C)cc1 | 0.86 | 13.2 | 94.5 | 3.0 | 87.9 | 10.6 | x | x | x
Cn1nc(-c2ccc(Cl)cc2)c2cc(C(=O)N3CCN(C(=O)c4ccco4)CC3)sc21 | 0.37 | 12.1 | 149.9* | -1.6 | 89.0 | -56.1 | 129.2 | 98.6 | 89.2
CCCCC(=O)Nc1cc2nn(-c3ccc(OC)cc3)nc2cc1C | 1.27 | -11.8 | 101.8 | 14.9 | 110.8 | 4.3 | x | x | x
COCCN(Cc1cc2cc3c(cc2nc1Cl)OCO3)C(=O)c1ccc(C)cc1 | 0.98 | 8.4 | 100.1 | -11.0 | 91.1 | 3.4 | x | x | x
COc1ccc(CNC(=O)C2CC(c3ccc(OC)cc3)=NO2)cc1 (configuration not stated) | 1.18 | -0.1 | 93.3 | 1.1 | 100.1 | 12.3 | x | x | x
O=C1C=C(NCc2ccccc2)c2ccccc2C1=O | 0.4 | 9.3 | 146.0* | -9.3 | 90.0 | -47.8 | 132.2 | 98.1 | 92.5
CN=c1scc(-c2c[nH]c3ccccc23)n1C | 1.03 | 8.3 | 138.3* | -5.3 | 91.9 | -35.1 | 137.0* | 104.4 | 99.2
Cc1nnc(NC(=O)c2oc3c(ccc4ccccc43)c2C)s1 | 1 | -7.7 | 149.9* | -0.1 | 106.9 | -58.6 | 146.0* | 106.0 | 101.7
O=C(N/N=C\c1cccs1)c1ccccc1-n1cccc1 | 0.92 | 2.0 | 137.8* | 7.6 | 96.7 | -44.2 | 148.1* | 104.6 | 96.2
CCn1c(NC(=O)c2cccs2)nc2ccccc21 | 2.07 | -6.5 | 145.8* | 8.2 | 105.9 | -45.4 | 131.4 | 105.5 | 107.2
COc1nc(-c2ccccc2)cc(C(F)(F)F)n1 | 1.07 | 2.8 | 89.9 | 1.4 | 97.1 | 15.7 | x | x | x
CCn1c(SCc2ccccc2Cl)nc2ccccc21 | 1.75 | -20.1 | 97.4 | 5.1 | 118.3 | 7.4 | x | x | x
COc1cc(C(=O)Nc2cccc(-c3nc4cc(C)ccc4o3)c2)cc(OC)c1OC | 1.23 | -8.4 | 106.6 | 41.8 | 107.6 | -3.7 | x | x | x
CCOC(=O)c1[nH]c2ccccc2c1NC(=S)Nc1ccccc1 | 1.2 | 0.1 | 156.6* | 28.2 | 99.9 | -66.0 | 163.0* | 108.0 | 89.4
CCOC(=O)C1=C(C)NC2=C(C(=O)CCC2)C1c1coc2ccccc2c1=O (configuration not stated) | 0.9 | -0.5 | 145.3* | 2.2 | 100.4 | -43.7 | 149.8* | 101.1 | 102.4
NC(=O)c1c(NC(=S)Nc2ccc(F)cc2)sc2c1CCCC2 | 1.52 | -16.9 | 86.6 | 13.9 | 113.7 | 17.9 | x | x | x
COc1cc(OC)cc(-c2ncc3ccccn23)c1 | 1.34 | -1.9 | 93.7 | -1.5 | 100.7 | 9.7 | x | x | x
CCn1c(SCC(=O)N/N=C/C=C\c2ccccc2[N+](=O)[O-])nnc1-c1ccccc1 | 0.78 | 8.8 | 142.3* | -1.1 | 92.1 | -38.2 | 150.5* | 116.8 | 109.5
Cc1cccc(NC(=S)NCCc2ccccc2)n1 | x | 1.7 | 92.2 | -1.7 | 98.8 | 14.7 | x | x | x
CCN(CC)CCCNC(CC(=O)Nc1cccc([N+](=O)[O-])c1)C(=O)O (configuration not stated) | 1.15 | -1.9 | 102.6 | -0.6 | 104.0 | -5.8 | x | x | x

Bioassay records as filed in PubChem BioAssay.
